Legend:
Homo sapiens [1] = species: Homo sapiens; assay: Inhibition of 0.5-0.7 uM of U-46,619 induced [14C]5-HT secretion; assay type: functional
Summary of the method: (§1)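 Human platelet-rich plasma from medication-free volunteers. Dense-granule secretion measured as release of radioactivity from prelabeled platelets, induced by ADP or U46619. Inhibitors added 1 min before the inducer, which was used at the minimum concentration giving maximal aggregation. Values are IC50s.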

Homo sapiens [2] = species: Homo sapiens; assay: Inhibition of 0.5-0.7 uM of U-46,619 induced human platelet aggregation; assay type: functional
Summary of the method: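 Human platelet-rich plasma from donors medication-free for at least 10 days. Born turbidometric aggregation, with U46619 at the minimum concentration giving maximal aggregation. Inhibitor added 1 min before U46619. IC50 taken from the change in light-transmittance amplitude at 4 min.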

Rattus norvegicus [3] = species: Rattus norvegicus; assay: Inhibition of U-46,619-induced contraction of Rat thoracic aorta in the presence of indomethacin, KB; assay type: functional
Rattus norvegicus [4] = species: Rattus norvegicus; assay: Inhibition of U-46,619-induced contraction of Rat thoracic aorta in the presence of indomethacin (control); assay type: functional
Summary of the method: (§2)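 Rat thoracic aortic strips equilibrated 1 h in Krebs-Henseleit solution containing 3 X 10^-6 M indomethacin; TMQ analogues tested at 100 µM against U46619-induced contraction. Cumulative U46619 concentration-response curves by the van Rossum method. U46619 EC50 read graphically from individual percent response vs log concentration plots and expressed as pD2. Significance level 5% versus control.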

Rattus norvegicus [5] = species: Rattus norvegicus; assay: Inhibition of U-46,619-induced contraction of Rat thoracic aorta in the presence of indomethacin, at conc 100 uM; assay type: functional; summary of the method: as §2
Rattus norvegicus [6] = species: Rattus norvegicus; assay: Log of KB that is, inhibition of U-46,619-induced contraction of Rat thoracic aorta in the presence of indomethacin; assay type: functional
Rattus norvegicus [7] = species: Rattus norvegicus; assay: Inhibition of U-46,619-induced contraction of Rat thoracic aorta in the presence of indomethacin control); assay type: functional; summary of the method: as §2
Homo sapiens [8] = species: Homo sapiens; assay: Inhibition of 0.5-0.7 uM of ADP induced [14C]5-HT secretion; assay type: functional, organism-based; details: in the assay text read “1.5-1.9 uM” for “0.5-0.7 uM”; summary of the method: as §1
Homo sapiens [9] = species: Homo sapiens; assay: Inhibition of 1.5-1.9 uM of ADP-induced human platelet aggregation; assay type: functional
Summary of the method: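 Platelet-rich plasma from human volunteers free of medication for at least 10 days. Turbidometric (Born) aggregation in a dual-channel aggregometer, with ADP at the minimum concentration giving maximal aggregation. Inhibitor added 1 min before ADP. IC50 derived from the change in light-transmittance amplitude at 6 min. Mean ± SEM of three preparations.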

Rattus norvegicus [10] = species: Rattus norvegicus; assay: Inhibition against U-46,619-induced contraction of Rat thoracic aorta was determined expressed as pA2; assay type: functional; details: read-out: pA2 (converted)
Rattus norvegicus [11] = species: Rattus norvegicus; assay: Inhibition of U-46,619-induced contraction of Rat thoracic aorta in the presence of indomethacin(control); assay type: functional; summary of the method: as §2
Rattus norvegicus [12] = species: Rattus norvegicus; assay: Inhibition of U-46,619-induced contraction of Rat thoracic aorta in the presence of indomethacin; assay type: functional; summary of the method: as §2
Rattus norvegicus [13] = species: Rattus norvegicus; assay: Inhibition of U-46,619-induced contraction of Rat thoracic aorta expressed as pKB value of the compound; assay type: functional

IC50 (Homo sapiens [1]) [µM] | IC50 (Homo sapiens [2]) [µM] | IC50 (Homo sapiens [8]) [µM] | IC50 (Homo sapiens [9]) [µM] | SMILES | Kb (Rattus norvegicus [3]) [µM] | pD2 (Rattus norvegicus [4]) | pD2 (Rattus norvegicus [5]) | pKB (Rattus norvegicus [6]) | pD2 (Rattus norvegicus [7]) | Kb (Rattus norvegicus [10]) [µM] | pD2 (Rattus norvegicus [11]) | Kb (Rattus norvegicus [12]) [µM] | pKB (Rattus norvegicus [13])
56.2 | 50.2 |  |  | COc1ccc(CN2CCc3cc(O)c(O)cc3C2Cc2cc(OC)c(OC)c(OC)c2)cc1 (stereo not given) | 69.2 | 8.07 | 7.64 | 4.16 |  |  |  |  | 
264 | 257 |  |  | COc1cc(CC2c3cc(O)c(O)cc3CCN2Cc2ccc(Cl)c(Cl)c2)cc(OC)c1OC (stereo not given) |  |  | 8.22 |  | 8.12 |  |  |  | 
27.1 | 27 | 29.1 | 40 | COc1cc(CC2c3cc(O)c(O)cc3CCN2Cc2ccc(N)cc2)cc(OC)c1OC (stereo not given) | 162 | 8.26 | 8.03 | 3.79 |  |  |  |  | 
128 | 119 |  |  | COc1cc(CC2c3cc(O)c(O)cc3CCN2Cc2ccc(Cl)cc2)cc(OC)c1OC (stereo not given) |  | 8.1 | 8.09 |  |  |  |  |  | 
66.4 | 67.4 | 54.1 | 67.5 | COc1cc(CC2c3cc(O)c(O)cc3CCN2Cc2ccccc2)cc(OC)c1OC (stereo not given) | 138 | 8.11 | 7.86 | 3.86 |  |  |  |  | 
269 | 296 | 289 | 359 | COc1cc(CC2c3cc(O)c(O)cc3CCN2Cc2ccc([N+](=O)[O-])cc2)cc(OC)c1OC (stereo not given) | 89.1 | 8.21 | 7.84 | 4.05 |  |  |  |  | 
40.4 | 55.9 |  |  | COc1cc(CC2c3cc(O)c(O)cc3CCN2Cc2ccc(C)cc2)cc(OC)c1OC (stereo not given) | 55 |  | 7.58 | 4.26 |  | 30.2 | 8.05 |  | 
0.75 | 0.77 |  |  | COc1cc(NCc2ccc3nc(N)nc(N)c3c2C)cc(OC)c1OC [TRIMETREXATE] |  |  | 6.78 |  |  |  |  | 4.26 | 5.37
